From ChEMBL document CHEMBL1152191, “Identification and optimization of N3,N6-diaryl-1H-pyrazolo[3,4-d]pyrimidine-3,6-diamines as a novel class of ACK1 inhibitors” (Bioorg Med Chem Lett, 2008)

Key:
Activated CDC42 kinase 1 [1] = molecular target: T1, Activated CDC42 kinase 1 (Homo sapiens, UniProt Q07912); assay: Inhibition of histidine-tagged ACK1 (amino acids 117 to 489) expressed in SF9 cells
Activated CDC42 kinase 1 [2] = molecular target: T1, Activated CDC42 kinase 1; assay: Inhibition of flag-tagged ACK1 autophosphorylation expressed in human 293 cells; assay type: cell-based, HEK293
How it was run: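 293 cells stably expressing Flag-ACK1 are detached with PBS/EDTA, washed, and pre-incubated in suspension with DMSO or compound. They are then re-plated for 2 h in medium with 10% FCS, with directly lysed cells as control. Autophosphorylation is read by anti-pTyr western blot after Flag IP, and IC50 determined.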

[3] = Clearance in Sprague-Dawley rat at 0.5 mg/kg, iv; assay type: ADME, organism-based; design: dose 0.5 mg/kg, route intravenous; settings: in vivo
How it was run: (§1)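 Male Sprague–Dawley rats received 0.5 mg/kg as an iv dose, with n = 3 animals per study. CL, Vss, MRT and AUC were derived from the plasma concentration profile.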

[4] = Volume of distribution at steady state in Sprague-Dawley rat at 0.5 mg/kg, iv; assay type: ADME, organism-based; design: dose 0.5 mg/kg, route intravenous; settings: in vivo, read-out: Vdss; how it was run: as §1
[5] = Mean residence time in Sprague-Dawley rat at 0.5 mg/kg, iv; assay type: ADME, organism-based; design: dose 0.5 mg/kg, route intravenous; settings: in vivo; how it was run: as §1
[6] = AUC in Sprague-Dawley rat at 0.5 mg/kg, iv; assay type: ADME, organism-based; design: dose 0.5 mg/kg, route intravenous; settings: plasma; how it was run: as §1
[7] = molecular target: Tyrosine-protein kinase Lck (Homo sapiens, UniProt P06239); assay: Inhibition of LCK
Chain of Tyrosine-protein kinase Lck (P06239 whole entry): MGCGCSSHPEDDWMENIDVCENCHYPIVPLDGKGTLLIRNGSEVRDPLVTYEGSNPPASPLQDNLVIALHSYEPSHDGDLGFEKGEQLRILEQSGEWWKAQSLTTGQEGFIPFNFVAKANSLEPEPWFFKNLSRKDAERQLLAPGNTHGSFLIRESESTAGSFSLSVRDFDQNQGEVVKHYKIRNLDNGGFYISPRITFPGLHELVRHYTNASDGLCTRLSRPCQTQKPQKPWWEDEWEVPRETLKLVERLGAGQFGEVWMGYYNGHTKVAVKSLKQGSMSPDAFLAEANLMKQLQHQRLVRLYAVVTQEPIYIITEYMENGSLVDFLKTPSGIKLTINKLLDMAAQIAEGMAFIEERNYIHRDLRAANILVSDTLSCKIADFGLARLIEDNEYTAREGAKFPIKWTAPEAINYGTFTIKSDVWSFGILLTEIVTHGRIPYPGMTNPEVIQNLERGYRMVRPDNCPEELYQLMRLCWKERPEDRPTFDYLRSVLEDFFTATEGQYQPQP

[8] = molecular target: Tyrosine-protein kinase BTK (Homo sapiens, UniProt Q06187); assay: Inhibition of BTK
Chain of Tyrosine-protein kinase BTK (Q06187 whole entry): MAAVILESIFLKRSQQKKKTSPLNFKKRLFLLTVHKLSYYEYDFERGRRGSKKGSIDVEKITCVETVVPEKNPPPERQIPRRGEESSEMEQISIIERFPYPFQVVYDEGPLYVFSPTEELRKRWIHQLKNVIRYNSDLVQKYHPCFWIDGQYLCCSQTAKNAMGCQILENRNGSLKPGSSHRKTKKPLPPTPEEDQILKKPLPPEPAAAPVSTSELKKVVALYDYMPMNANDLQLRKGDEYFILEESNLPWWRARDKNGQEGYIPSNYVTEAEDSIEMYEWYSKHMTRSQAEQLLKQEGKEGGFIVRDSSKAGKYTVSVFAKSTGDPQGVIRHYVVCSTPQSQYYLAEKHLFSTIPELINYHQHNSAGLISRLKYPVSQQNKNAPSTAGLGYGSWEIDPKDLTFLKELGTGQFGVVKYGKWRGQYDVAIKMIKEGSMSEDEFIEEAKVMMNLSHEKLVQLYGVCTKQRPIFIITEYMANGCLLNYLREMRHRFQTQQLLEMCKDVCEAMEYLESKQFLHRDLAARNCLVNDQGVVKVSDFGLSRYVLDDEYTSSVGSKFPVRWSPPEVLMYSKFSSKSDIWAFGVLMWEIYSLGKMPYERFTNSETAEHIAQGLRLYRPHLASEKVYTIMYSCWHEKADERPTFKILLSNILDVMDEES

[9] = molecular target: Vascular endothelial growth factor receptor 2 (Homo sapiens, UniProt P35968); assay: Inhibition of KDR
Chain of Vascular endothelial growth factor receptor 2 (P35968 whole entry): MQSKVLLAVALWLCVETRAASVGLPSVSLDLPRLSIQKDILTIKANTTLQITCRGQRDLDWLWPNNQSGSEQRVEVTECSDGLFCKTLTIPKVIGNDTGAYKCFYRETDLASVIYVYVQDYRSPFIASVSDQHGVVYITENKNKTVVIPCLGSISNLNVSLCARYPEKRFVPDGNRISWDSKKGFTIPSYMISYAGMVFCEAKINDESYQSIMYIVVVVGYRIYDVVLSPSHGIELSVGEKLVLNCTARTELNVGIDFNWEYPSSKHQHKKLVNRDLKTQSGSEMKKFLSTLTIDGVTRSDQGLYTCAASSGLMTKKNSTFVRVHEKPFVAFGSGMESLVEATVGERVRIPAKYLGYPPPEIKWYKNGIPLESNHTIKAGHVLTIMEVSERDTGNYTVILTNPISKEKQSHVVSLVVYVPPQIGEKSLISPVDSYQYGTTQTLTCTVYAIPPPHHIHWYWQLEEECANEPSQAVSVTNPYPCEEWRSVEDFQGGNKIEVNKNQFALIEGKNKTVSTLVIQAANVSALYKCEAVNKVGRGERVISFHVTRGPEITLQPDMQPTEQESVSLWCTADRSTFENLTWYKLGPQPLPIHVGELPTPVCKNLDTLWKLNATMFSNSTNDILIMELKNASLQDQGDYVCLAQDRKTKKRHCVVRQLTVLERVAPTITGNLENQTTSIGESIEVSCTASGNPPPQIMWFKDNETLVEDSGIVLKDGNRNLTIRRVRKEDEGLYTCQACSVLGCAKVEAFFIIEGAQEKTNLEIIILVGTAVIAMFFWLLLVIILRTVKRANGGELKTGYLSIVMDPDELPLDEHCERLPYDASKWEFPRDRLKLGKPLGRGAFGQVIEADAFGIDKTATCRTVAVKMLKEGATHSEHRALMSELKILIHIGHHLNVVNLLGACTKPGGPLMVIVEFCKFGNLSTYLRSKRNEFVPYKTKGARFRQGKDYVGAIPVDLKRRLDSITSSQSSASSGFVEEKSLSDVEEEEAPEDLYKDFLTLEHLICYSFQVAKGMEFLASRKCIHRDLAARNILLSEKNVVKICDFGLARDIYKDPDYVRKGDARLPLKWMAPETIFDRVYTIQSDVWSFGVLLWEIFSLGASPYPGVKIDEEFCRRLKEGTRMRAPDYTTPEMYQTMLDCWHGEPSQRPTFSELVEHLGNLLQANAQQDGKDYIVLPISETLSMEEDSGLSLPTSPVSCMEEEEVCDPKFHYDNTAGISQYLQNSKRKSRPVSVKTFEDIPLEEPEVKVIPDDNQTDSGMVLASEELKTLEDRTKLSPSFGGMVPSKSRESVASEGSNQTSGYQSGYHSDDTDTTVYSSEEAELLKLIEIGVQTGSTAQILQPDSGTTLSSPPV

Angiopoietin-1 receptor = Angiopoietin-1 receptor (Homo sapiens, UniProt Q02763); assay: Inhibition of Tie2
Chain of Angiopoietin-1 receptor (Q02763 whole entry): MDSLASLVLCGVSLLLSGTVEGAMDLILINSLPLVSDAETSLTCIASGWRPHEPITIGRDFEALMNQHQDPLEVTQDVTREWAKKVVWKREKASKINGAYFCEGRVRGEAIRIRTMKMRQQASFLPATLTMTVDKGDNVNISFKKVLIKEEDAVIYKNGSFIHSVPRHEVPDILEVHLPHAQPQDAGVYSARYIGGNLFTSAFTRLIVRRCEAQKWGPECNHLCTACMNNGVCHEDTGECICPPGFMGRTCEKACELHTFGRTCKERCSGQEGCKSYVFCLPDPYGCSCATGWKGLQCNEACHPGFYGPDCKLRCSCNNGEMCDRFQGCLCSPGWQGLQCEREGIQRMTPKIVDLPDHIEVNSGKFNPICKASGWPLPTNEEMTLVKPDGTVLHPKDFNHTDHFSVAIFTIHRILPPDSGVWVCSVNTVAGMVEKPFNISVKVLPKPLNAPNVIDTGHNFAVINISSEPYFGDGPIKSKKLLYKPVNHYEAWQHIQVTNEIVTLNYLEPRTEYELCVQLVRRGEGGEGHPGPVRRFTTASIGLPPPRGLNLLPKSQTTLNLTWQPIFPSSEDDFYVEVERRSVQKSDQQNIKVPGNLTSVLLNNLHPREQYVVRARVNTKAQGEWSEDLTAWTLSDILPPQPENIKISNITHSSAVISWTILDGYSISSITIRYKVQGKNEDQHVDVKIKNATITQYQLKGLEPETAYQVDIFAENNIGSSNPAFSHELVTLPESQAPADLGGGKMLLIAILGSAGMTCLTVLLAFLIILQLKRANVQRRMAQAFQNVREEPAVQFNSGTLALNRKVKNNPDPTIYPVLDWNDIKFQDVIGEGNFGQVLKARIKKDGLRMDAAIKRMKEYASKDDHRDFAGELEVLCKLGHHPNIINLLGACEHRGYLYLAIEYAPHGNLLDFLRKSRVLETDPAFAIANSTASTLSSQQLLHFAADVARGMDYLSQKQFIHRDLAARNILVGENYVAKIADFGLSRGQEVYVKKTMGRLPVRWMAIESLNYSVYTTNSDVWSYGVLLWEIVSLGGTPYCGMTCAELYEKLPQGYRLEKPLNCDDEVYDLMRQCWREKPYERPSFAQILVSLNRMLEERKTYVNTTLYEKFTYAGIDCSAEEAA

[10] = molecular target: T2, Tyrosine-protein kinase JAK3 (Homo sapiens, UniProt P52333); assay: Inhibition of Jak3
T2 sequence (P52333 whole entry): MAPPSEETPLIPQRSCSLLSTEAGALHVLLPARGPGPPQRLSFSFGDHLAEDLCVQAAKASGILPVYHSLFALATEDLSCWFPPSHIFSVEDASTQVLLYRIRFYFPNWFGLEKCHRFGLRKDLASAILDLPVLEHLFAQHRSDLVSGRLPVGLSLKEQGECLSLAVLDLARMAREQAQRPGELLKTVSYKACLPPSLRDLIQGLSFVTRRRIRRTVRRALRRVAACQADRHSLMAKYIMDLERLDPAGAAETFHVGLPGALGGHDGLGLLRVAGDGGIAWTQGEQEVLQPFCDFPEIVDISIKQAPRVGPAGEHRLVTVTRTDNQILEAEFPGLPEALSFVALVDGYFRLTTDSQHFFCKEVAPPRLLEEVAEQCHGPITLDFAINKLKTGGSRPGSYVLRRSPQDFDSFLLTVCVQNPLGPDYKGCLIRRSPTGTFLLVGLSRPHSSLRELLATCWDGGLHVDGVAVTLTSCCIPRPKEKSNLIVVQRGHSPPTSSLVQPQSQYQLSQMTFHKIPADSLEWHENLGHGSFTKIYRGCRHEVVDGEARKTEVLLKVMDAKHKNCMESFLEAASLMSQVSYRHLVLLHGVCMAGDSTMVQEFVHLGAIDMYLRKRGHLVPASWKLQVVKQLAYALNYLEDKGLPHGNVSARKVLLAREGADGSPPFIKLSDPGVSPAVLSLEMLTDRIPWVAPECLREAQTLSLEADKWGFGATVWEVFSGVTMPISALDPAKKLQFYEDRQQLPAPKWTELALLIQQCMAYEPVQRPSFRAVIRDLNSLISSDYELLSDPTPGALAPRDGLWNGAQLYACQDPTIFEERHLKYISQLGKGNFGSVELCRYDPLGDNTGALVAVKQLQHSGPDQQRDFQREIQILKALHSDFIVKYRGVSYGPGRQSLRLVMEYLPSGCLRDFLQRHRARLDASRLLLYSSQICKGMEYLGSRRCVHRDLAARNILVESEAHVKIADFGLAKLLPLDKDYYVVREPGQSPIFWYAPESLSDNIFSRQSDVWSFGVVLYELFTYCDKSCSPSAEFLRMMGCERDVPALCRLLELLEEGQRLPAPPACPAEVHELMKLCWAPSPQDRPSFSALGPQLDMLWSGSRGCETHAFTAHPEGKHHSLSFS

[11] = Oral bioavailability in Sprague-Dawley rat at 4 mg/kg; assay type: ADME, organism-based; settings: in vivo
[12] = Clearance in Sprague-Dawley rat at 0.4 mg/kg, iv; assay type: ADME, organism-based; design: dose 0.4 mg/kg, route intravenous; settings: in vivo
How it was run: (§2)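 Male Sprague–Dawley rats were dosed intravenously; clearance and AUC were taken from the plasma profile.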

[13] = AUC in Sprague-Dawley rat at 0.4 mg/kg, iv; assay type: ADME, organism-based; design: dose 0.4 mg/kg, route intravenous; settings: plasma; how it was run: as §2

T1 sequence (Q07912 whole entry, the tested form may be a part): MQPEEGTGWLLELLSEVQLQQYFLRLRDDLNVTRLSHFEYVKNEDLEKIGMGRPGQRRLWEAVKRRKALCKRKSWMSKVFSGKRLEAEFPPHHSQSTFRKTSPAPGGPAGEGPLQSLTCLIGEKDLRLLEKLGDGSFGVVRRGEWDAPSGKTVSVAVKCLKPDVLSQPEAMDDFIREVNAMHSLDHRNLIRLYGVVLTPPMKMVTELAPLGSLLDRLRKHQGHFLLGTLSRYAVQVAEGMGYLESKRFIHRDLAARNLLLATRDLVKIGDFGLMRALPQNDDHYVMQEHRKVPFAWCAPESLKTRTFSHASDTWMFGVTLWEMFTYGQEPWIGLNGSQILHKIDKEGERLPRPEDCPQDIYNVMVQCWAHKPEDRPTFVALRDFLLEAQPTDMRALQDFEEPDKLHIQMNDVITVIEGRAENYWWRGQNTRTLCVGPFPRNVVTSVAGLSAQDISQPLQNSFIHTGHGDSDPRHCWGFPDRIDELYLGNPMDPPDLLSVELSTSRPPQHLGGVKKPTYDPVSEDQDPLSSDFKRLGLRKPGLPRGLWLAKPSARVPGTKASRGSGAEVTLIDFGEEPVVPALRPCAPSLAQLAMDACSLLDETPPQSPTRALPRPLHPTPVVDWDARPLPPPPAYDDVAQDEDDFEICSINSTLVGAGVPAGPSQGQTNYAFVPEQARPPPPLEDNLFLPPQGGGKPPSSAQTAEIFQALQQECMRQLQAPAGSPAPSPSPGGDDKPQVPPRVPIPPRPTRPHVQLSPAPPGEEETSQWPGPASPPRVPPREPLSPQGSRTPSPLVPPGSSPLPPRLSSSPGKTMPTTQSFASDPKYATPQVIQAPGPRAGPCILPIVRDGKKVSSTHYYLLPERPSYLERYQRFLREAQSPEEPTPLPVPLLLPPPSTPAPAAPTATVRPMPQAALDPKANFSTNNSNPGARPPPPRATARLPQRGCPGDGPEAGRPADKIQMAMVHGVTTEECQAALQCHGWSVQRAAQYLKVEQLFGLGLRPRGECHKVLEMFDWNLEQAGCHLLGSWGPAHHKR

| Compound | Ki (Activated CDC42 kinase 1 [1]) | IC50 (Activated CDC42 kinase 1 [2]) | further results |
| --- | --- | --- | --- |
| Cc1cccc(C)c1Nc1nn(CCN2CCOCC2)c2nc(Nc3ccccc3)ncc12 | 50 nM | 70 nM |  |
| CN(C)CCn1nc(Nc2c(Cl)cccc2Cl)c2cnc(Nc3ccccc3)nc21 | 5 nM | 140 nM |  |
| Cc1cccc(C)c1Nc1nn(CC[C@@H](O)CO)c2nc(Nc3ccccc3)ncc12 | 30 nM | 60 nM |  |
| COC(C)(C)CCn1nc(Nc2c(Cl)cccc2Cl)c2cnc(Nc3ccc(N4CCNCC4)cc3)nc21 | 12 nM | 10 nM | clearance [3]: 70 mL/min/kg; Vd [4]: 15.4 L/kg; MRT [5]: 3.6 h; AUC [6]: 117 ng·h/mL |
| ON1CCN(CCn2nc(Nc3c(Cl)cccc3Cl)c3cnc(Nc4ccccc4)nc32)CC1 | 50 nM | 30 nM |  |
| CN(C)C(=O)Cn1nc(Nc2c(Cl)cccc2Cl)c2cnc(Nc3ccccc3)nc21 | 30 nM | 90 nM |  |
| Cc1cccc(C)c1Nc1nn(CCCN2CCCC2)c2nc(Nc3ccccc3)ncc12 | 100 nM | 300 nM |  |
| COC(C)(C)CCn1nc(Nc2c(Cl)cccc2Cl)c2cnc(Nc3ccc(OCCN4CCCC4)c(F)c3)nc21 | 2 nM | 30 nM | clearance [3]: 48.3 mL/min/kg; Vd [4]: 7.7 L/kg; MRT [5]: 2.7 h; AUC [6]: 174 ng·h/mL |
| COC(C)(C)CCn1nc(Nc2c(C)cccc2C)c2cnc(Nc3ccc(N4CCN(C)CC4)cc3)nc21 | 2 nM | 20 nM |  |
| CN1CCN(CCn2nc(Nc3c(Cl)cccc3Cl)c3cnc(Nc4ccccc4)nc32)CC1 | 10 nM | 30 nM |  |
| CCN(CC)CCCn1nc(Nc2c(C)cccc2C)c2cnc(Nc3ccccc3)nc21 | 40 nM | 140 nM |  |
| COC(C)(C)CCn1nc(Nc2c(Cl)cccc2Cl)c2cnc(Nc3ccccc3)nc21 | 7 nM | 40 nM |  |
| CN(C)[C@@H]1CCN(CCn2nc(Nc3c(Cl)cccc3Cl)c3cnc(Nc4ccccc4)nc32)C1 | 10 nM | 20 nM |  |
| OC[C@H]1CCCN1CCn1nc(Nc2c(Cl)cccc2Cl)c2cnc(Nc3ccccc3)nc21 | 30 nM | 50 nM |  |
| Cc1cccc(C)c1Nc1nn(CCCN(C)C)c2nc(Nc3ccccc3)ncc12 | 30 nM | 40 nM |  |
| COC(C)(C)CCn1nc(Nc2c(C)cccc2C)c2cnc(Nc3ccccc3)nc21 | 3 nM | 20 nM |  |

| Compound | Ki (Activated CDC42 kinase 1 [1]) | IC50 (Activated CDC42 kinase 1 [2]) | further results |
| --- | --- | --- | --- |
| COC(C)(C)CCn1nc(Nc2c(C)cc(C)cc2C)c2cnc(Nc3ccc(N4CCN(C)CC4)cc3)nc21 | 12 nM | 50 nM |  |
| COC(C)(C)CCn1nc(Nc2c(C)cccc2C)c2cnc(Nc3ccc(OCCCN4CCCCC4)c(F)c3)nc21 | 3 nM | 60 nM | clearance [3]: 58.3 mL/min/kg; Vd [4]: 7.5 L/kg; MRT [5]: 2 h; AUC [6]: 148 ng·h/mL |
| COC(C)(C)CCn1nc(Nc2c(C)cccc2C)c2cnc(Nc3ccc(OCCN4CCCC4)cc3)nc21 | 3 nM | 20 nM | Ki [7]: 0.04 nM; Ki [8]: 0.25 nM; Ki [9]: 1590 nM; Ki (Angiopoietin-1 receptor): 1160 nM; Ki [10]: 170 nM |
| COC(C)(C)CCn1nc(Nc2ccccc2)c2cnc(Nc3ccccc3)nc21 | > 4000 nM |  |  |
| COC(C)(C)CCn1nc(Nc2c(C)cccc2C)c2cnc(Nc3ccc(OCCN4CCCC4)c(F)c3)nc21 | 3 nM | 20 nM | Ki [7]: 11 nM; Ki [8]: 125 nM; Ki [9]: > 12500 nM; Ki (Angiopoietin-1 receptor): > 2500 nM; Ki [10]: > 12500 nM |
| CN(C)CCCn1nc(Nc2c(Cl)cccc2Cl)c2cnc(Nc3ccccc3)nc21 | 5 nM | 20 nM |  |
| COC(C)(C)CCn1nc(Nc2ccccc2)c2cnc(Nc3ccc(N4CCN(C)CC4)cc3)nc21 | 400 nM | 2100 nM |  |
| OC[C@H](O)CCn1nc(Nc2c(Cl)cccc2Cl)c2cnc(Nc3ccccc3)nc21 | 10 nM | 20 nM | bioavailability [11]: 30% |
| COC(C)(C)CCn1nc(Nc2c(C)cc(F)cc2C)c2cnc(Nc3ccccc3)nc21 | 26 nM | 5500 nM |  |
| CCOc1ccccc1Oc1nc(Nc2ccc(N3CCNCC3)cc2)ncc1C(=O)Nc1c(C)cccc1C | 20 nM | 100 nM | clearance [12]: 63.3 mL/min/kg; AUC [13]: 76 ng·h/mL; Ki [7]: 13 nM; Ki [8]: 78 nM; Ki [9]: > 25000 nM; Ki (Angiopoietin-1 receptor): > 8300 nM; Ki [10]: 74 nM |
| COC(C)(C)CCn1nc(Nc2c(C)cc(C)cc2C)c2cnc(Nc3ccccc3)nc21 | > 2500 nM |  |  |
| O=C(Cn1nc(Nc2c(Cl)cccc2Cl)c2cnc(Nc3ccccc3)nc21)N1CCOCC1 | 70 nM | 140 nM |  |
| Cc1cccc(C)c1Nc1nn(CC[C@@H](O)CN(C)C)c2nc(Nc3ccccc3)ncc12 | 80 nM | 190 nM |  |
| COC(C)(C)CCn1nc(Nc2c(C)cc(F)cc2C)c2cnc(Nc3ccc(N4CCN(C)CC4)cc3)nc21 | 10 nM | 20 nM |  |
| COC(C)(C)CCn1nc(Nc2c(C)cccc2C)c2cnc(Nc3ccc(N4CCNCC4)cc3)nc21 |  |  | clearance [3]: 95 mL/min/kg; Vd [4]: 20.3 L/kg; MRT [5]: 3.5 h; AUC [6]: 104 ng·h/mL |
